Source: ChEMBL document CHEMBL1144025, “1,3-Dipropyl-8-(1-phenylacetamide-1H-pyrazol-3-yl)-xanthine derivatives as highly potent and selective human A(2B) adenosine receptor antagonists” (Bioorg Med Chem, 2008)

Key:
Format in all cases: cell-based
[1] = biological target: T1, Adenosine receptor A3 (Homo sapiens, UniProt P0DMS8); assay: Displacement of [3H]MRE3008F20 from human adenosine A3 receptor expressed in CHO cells
T1 sequence (P0DMS8 whole entry): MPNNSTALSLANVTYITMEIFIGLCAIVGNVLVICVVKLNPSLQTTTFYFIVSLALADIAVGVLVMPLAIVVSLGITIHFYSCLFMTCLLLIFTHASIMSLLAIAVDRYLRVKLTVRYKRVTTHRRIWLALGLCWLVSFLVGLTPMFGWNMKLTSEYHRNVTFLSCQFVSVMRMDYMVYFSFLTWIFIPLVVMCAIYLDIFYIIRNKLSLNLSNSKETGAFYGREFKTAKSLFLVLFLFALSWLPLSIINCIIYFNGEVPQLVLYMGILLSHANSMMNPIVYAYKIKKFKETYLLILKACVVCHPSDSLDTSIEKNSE
In short: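 Membranes (50 µg protein/assay) in 50 mM Tris-HCl, 10 mM MgCl2, 1 mM EDTA, pH 7.4, incubated 120 min at 4 °C with [³H]MRE3008F20 and at least 6–8 ligand concentrations. Nonspecific binding defined with 1 µM MRE 3008F20. Glass fiber filtration and counting. Ki via Cheng-Prusoff; n = 3–6.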

[2] = biological target: T2, Adenosine receptor A2b (Homo sapiens, UniProt P29275); assay: Displacement of [3H]MRE2029F20 from human adenosine A2B receptor expressed in HEK293 cells
T2 sequence (P29275 whole entry): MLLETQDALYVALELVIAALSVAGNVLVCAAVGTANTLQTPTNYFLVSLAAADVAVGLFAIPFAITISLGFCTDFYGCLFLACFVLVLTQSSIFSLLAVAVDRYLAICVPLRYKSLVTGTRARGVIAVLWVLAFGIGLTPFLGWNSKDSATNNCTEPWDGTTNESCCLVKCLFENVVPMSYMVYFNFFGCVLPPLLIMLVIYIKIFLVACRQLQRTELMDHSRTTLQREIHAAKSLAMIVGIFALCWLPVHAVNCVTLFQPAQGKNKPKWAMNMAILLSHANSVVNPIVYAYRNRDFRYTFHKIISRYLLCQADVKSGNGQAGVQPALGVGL
In short: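 Membranes (50 µg protein/assay) in 50 mM Tris-HCl, 10 mM MgCl2, 1 mM EDTA, pH 7.4, incubated 120 min at 4 °C with [³H]MRE2029F20 and at least 6–8 compound concentrations. Nonspecific binding defined with 1 µM MRE 2029F20. GF/B filtration, scintillation counting. Ki via Cheng-Prusoff; n = 3–6.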

[3] = biological target: Adenosine receptor A2a (Homo sapiens, UniProt P29274); assay: Displacement of [3H]ZM-241385 from human adenosine A2A receptor expressed in CHO cells
Sequence of Adenosine receptor A2a (P29274 whole entry): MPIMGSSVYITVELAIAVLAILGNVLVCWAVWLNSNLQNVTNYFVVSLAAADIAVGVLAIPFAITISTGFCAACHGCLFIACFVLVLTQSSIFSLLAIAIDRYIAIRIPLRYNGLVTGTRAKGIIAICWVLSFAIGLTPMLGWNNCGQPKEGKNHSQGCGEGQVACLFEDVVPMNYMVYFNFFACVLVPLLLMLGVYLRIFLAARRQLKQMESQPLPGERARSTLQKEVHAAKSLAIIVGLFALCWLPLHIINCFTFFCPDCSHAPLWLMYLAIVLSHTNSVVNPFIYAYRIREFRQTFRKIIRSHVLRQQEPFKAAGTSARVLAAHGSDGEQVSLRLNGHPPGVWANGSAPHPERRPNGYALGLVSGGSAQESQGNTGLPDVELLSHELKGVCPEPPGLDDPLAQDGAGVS
In short: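 Membranes (50 µg protein/assay) in 50 mM Tris-HCl, 10 mM MgCl2, pH 7.4, incubated 60 min at 4 °C with [³H]ZM241385 and at least 6–8 concentrations of compound. Nonspecific binding defined with 1 µM ZM 241385. GF/B filtration and counting. Ki by Cheng-Prusoff; n = 3–6.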

[4] = biological target: T3, Adenosine receptor A1 (Homo sapiens, UniProt P30542); assay: Displacement of [3H]DPCPX from human adenosine A1 receptor expressed in CHO cells
T3 sequence (P30542 whole entry): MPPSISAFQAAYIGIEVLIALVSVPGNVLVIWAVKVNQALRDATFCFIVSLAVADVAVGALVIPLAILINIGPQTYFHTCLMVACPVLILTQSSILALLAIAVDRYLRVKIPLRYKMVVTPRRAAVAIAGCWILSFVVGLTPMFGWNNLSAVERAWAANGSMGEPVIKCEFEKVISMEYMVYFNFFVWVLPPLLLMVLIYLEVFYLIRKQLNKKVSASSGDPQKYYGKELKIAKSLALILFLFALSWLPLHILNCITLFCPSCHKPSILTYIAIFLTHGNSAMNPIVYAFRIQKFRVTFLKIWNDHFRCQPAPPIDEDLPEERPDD

Molecule CCCn1c(=O)c2[nH]c(-c3ccn(CC(=O)Nc4ccc(Cl)cc4)n3)nc2n(CCC)c1=O has a Ki [1] greater than 1 µM.

For CCCn1c(=O)c2[nH]c(-c3cc(C)n(CC(=O)Nc4ccc(N(C)C)cc4)n3)nc2n(CCC)c1=O, the Ki [1] was greater than 1 µM and the Ki [2] was greater than 1 µM.

Molecule CCCn1c(=O)c2[nH]c(-c3nn(CC(=O)Nc4ccc(Cl)cc4)c(C)c3I)nc2n(CCC)c1=O has a Ki [1] greater than 1 µM and a Ki [2] greater than 1 µM.

CCCn1c(=O)c2[nH]c(-c3cc(C)n(CC(=O)Nc4cccc(Cl)c4)n3)nc2n(CCC)c1=O showed a Ki [1] greater than 1 µM.

For CCCn1c(=O)c2[nH]c(-c3cc(C)n(CC(=O)Nc4ccc(OC)c(OC)c4)n3)nc2n(CCC)c1=O, the Ki [1] was greater than 1 µM.

In the case of CCCn1c(=O)c2[nH]c(-c3cc(C)n(CC(=O)Nc4ccc(F)cc4)n3)nc2n(CCC)c1=O, the Ki [1] is reported as greater than 1 µM.

CCCn1c(=O)c2[nH]c(-c3cc(OCC(=O)Nc4ccc(OC)c(OC)c4)nn3C)nc2n(CCC)c1=O gave a Ki [3] greater than 1 µM, a Ki [4] greater than 1 µM and a Ki [1] greater than 1 µM.

CCCn1c(=O)c2[nH]c(-c3cc(C)n(CC(=O)Nc4ccc(Cl)c(Cl)c4)n3)nc2n(CCC)c1=O gave a Ki [1] greater than 1 µM.

CCCn1c(=O)c2[nH]c(-c3nn(CC(=O)Nc4ccc(Cl)cc4)c(C)c3Br)nc2n(CCC)c1=O was tested, and the Ki [1] was greater than 1 µM.

With CCCn1c(=O)c2[nH]c(-c3cc(C)n(CC(=O)Nc4ccc(I)cc4)n3)nc2n(CCC)c1=O the Ki [1] was greater than 1 µM.

With CCCn1c(=O)c2[nH]c(-c3cc(C)n(CC(=O)Nc4ccc(C)cc4)n3)nc2n(CCC)c1=O the Ki [1] was greater than 1 µM.

Work on CCCn1c(=O)c2[nH]c(-c3nn(CC(=O)Nc4ccc(Cl)cc4)c(C)c3Cl)nc2n(CCC)c1=O yielded a Ki [1] greater than 1 µM.

CCCn1c(=O)c2[nH]c(-c3cc(CC)n(CC(=O)Nc4ccc(Cl)cc4)n3)nc2n(CCC)c1=O was tested, and the Ki [1] was greater than 1 µM and the Ki [2] was greater than 1 µM.

Work on CCCn1c(=O)c2[nH]c(-c3cc(C)n(CC(=O)Nc4ccc(Cl)cc4)n3)nc2n(CCC)c1=O yielded a Ki [3] greater than 1 µM, a Ki [4] greater than 1 µM and a Ki [1] greater than 1 µM.

In the case of CCCn1c(=O)c2[nH]c(-c3cc(C)n(CC(=O)Nc4ccccc4)n3)nc2n(CCC)c1=O, the Ki [1] is reported as greater than 1 µM.

Work on CCCn1c(=O)c2[nH]c(-c3cc(C)n(CC(=O)Nc4ccc(C)c(C)c4)n3)nc2n(CCC)c1=O yielded a Ki [1] greater than 1 µM.

CCCn1c(=O)c2[nH]c(-c3cc(C)n(CC(=O)Nc4ccc(OC)cc4)n3)nc2n(CCC)c1=O showed a Ki [1] greater than 1 µM.

CCCn1c(=O)c2[nH]c(-c3cc(C)n(CC(=O)Nc4cccc5ccccc45)n3)nc2n(CCC)c1=O showed a Ki [1] greater than 1 µM and a Ki [2] greater than 1 µM.

Work on CCCn1c(=O)c2[nH]c(-c3cc(C)n(CC(=O)Nc4ccc(Br)cc4)n3)nc2n(CCC)c1=O yielded a Ki [3] greater than 1 µM, a Ki [4] greater than 1 µM and a Ki [1] greater than 1 µM.

For CCCn1c(=O)c2[nH]c(-c3cc(C)n(CC(=O)Nc4cccc(OC)c4)n3)nc2n(CCC)c1=O, the Ki [1] was greater than 1 µM.
